In ChEMBL document CHEMBL1154093, “New azoles with potent antifungal activity: design, synthesis and molecular docking” (2009):
Converted amounts (≈) assume the structure as drawn. The source made the active and inactive calls. No cut-off for these calls is given here.

Experiments:
Candida parapsilosis = assay: Antifungal activity against Candida parapsilosis after 24 hrs by serial dilution method; assay type: functional, organism-based
Outline: (§1)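 NCCLS broth microdilution in RPMI 1640 buffered with 0.165 M MOPS, with strains from ATCC or clinical isolates. Compounds were dissolved in DMSO and serially diluted in medium. Yeasts were incubated at 35 °C and read at 24 h for Candida or 72 h for C. neoformans. MIC was the lowest concentration giving ≥80% turbidity inhibition versus the growth control.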

Aspergillus fumigatus = assay: Antifungal activity against Aspergillus fumigatus after 7 days by serial dilution method; assay type: functional; settings: 168 h
Outline: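 Filamentous fungus (ATCC or clinical isolate) was tested by NCCLS microdilution in MOPS-buffered (0.165 M) RPMI 1640. Compounds were dissolved in DMSO and serially diluted in medium, and growth was scored at 7 days. MIC was the lowest concentration producing ≥80% inhibition of turbidity compared with the untreated control.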

Candida albicans [1] = assay: Antifungal activity against Candida albicans after 24 hrs by serial dilution method; assay type: functional; outline: as §1
Candida tropicalis = assay: Antifungal activity against Candida tropicalis after 24 hrs by serial dilution method; assay type: functional; outline: as §1
Candida albicans [2] = assay: Antifungal activity against multidrug-resistant Candida albicans after 24 hrs by serial dilution method; assay type: functional
Outline: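 Broth serial dilution in 96-well plates per NCCLS recommendations; RPMI 1640 buffered with 0.165 M MOPS as medium. Compounds dissolved in DMSO, serially diluted in growth medium. Strains from ATCC or clinical isolates. Yeasts incubated at 35 °C, read at 24 h for Candida. MIC = lowest concentration giving turbidity at or below 80% inhibition versus growth control.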

Trichophyton rubrum = assay: Antifungal activity against Trichophyton rubrum after 7 days by serial dilution method; assay type: functional; settings: 168 h
Outline: (§2)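 Dermatophytes (ATCC or clinical isolates) were tested by NCCLS serial dilution in RPMI 1640 with 0.165 M MOPS, incubated at 28 °C and read at 7 days. Compounds were taken up in DMSO and diluted in medium. MIC was the lowest concentration reducing turbidity by at least 80% relative to the drug-free growth control.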

Nannizzia gypsea = assay: Antifungal activity against Microsporum gypseum after 7 days by serial dilution method; assay type: functional; settings: 168 h; outline: as §2
Cryptococcus neoformans = assay: Antifungal activity against Cryptococcus neoformans after 72 hrs by serial dilution method; assay type: functional; outline: as §1

Nc1cccc(OCCCN2CCN(CC(O)(Cn3cncn3)c3ccc(F)cc3F)CC2)c1 (racemic)
Activity (Candida parapsilosis): Active | MIC80 (Aspergillus fumigatus): > 64 mg/L | MIC80 (Candida albicans [1]): 1 mg/L (≈ 2.12 µM) | MIC80 (Candida tropicalis): 1 mg/L (≈ 2.12 µM) | MIC80 (Candida albicans [2]): 0.25 mg/L (≈ 0.529 µM) | MIC80 (Trichophyton rubrum): 4 mg/L (≈ 8.46 µM) | MIC80 (Nannizzia gypsea): 64 mg/L (≈ 135 µM) | MIC80 (Cryptococcus neoformans): 16 mg/L (≈ 33.9 µM)

Cc1cccc(OCCCN2CCN(CC(O)(Cn3cncn3)c3ccc(F)cc3F)CC2)c1 (racemic)
Activity (Candida parapsilosis): Active | MIC80 (Aspergillus fumigatus): 16 mg/L (≈ 33.9 µM) | MIC80 (Candida albicans [1]): 0.0156 mg/L (≈ 0.0331 µM) | MIC80 (Candida tropicalis): 0.0625 mg/L (≈ 0.133 µM) | MIC80 (Candida albicans [2]): 0.125 mg/L (≈ 0.265 µM) | MIC80 (Trichophyton rubrum): 0.25 mg/L (≈ 0.53 µM) | MIC80 (Nannizzia gypsea): 1 mg/L (≈ 2.12 µM) | MIC80 (Cryptococcus neoformans): 1 mg/L (≈ 2.12 µM)

O=[N+]([O-])c1ccccc1OCCCN1CCN(CC(O)(Cn2cncn2)c2ccc(F)cc2F)CC1 (racemic)
Activity (Candida parapsilosis): Active | MIC80 (Aspergillus fumigatus): 64 mg/L (≈ 127 µM) | MIC80 (Candida albicans [1]): 0.25 mg/L (≈ 0.497 µM) | MIC80 (Candida tropicalis): 0.25 mg/L (≈ 0.497 µM) | MIC80 (Candida albicans [2]): 2 mg/L (≈ 3.98 µM) | MIC80 (Trichophyton rubrum): 1 mg/L (≈ 1.99 µM) | MIC80 (Nannizzia gypsea): 4 mg/L (≈ 7.96 µM) | MIC80 (Cryptococcus neoformans): 4 mg/L (≈ 7.96 µM)

OC(CN1CCN(CCCOc2ccc(Cl)cc2)CC1)(Cn1cncn1)c1ccc(F)cc1F (racemic)
Activity (Candida parapsilosis): Active | MIC80 (Aspergillus fumigatus): 4 mg/L (≈ 8.13 µM) | MIC80 (Candida albicans [1]): 0.0156 mg/L (≈ 0.0317 µM) | MIC80 (Candida tropicalis): 0.0156 mg/L (≈ 0.0317 µM) | MIC80 (Candida albicans [2]): 0.125 mg/L (≈ 0.254 µM) | MIC80 (Trichophyton rubrum): 0.0156 mg/L (≈ 0.0317 µM) | MIC80 (Nannizzia gypsea): 0.25 mg/L (≈ 0.508 µM) | MIC80 (Cryptococcus neoformans): 0.25 mg/L (≈ 0.508 µM)

Cc1ccccc1OCCCN1CCN(CC(O)(Cn2cncn2)c2ccc(F)cc2F)CC1 (racemic)
Activity (Candida parapsilosis): Active | MIC80 (Aspergillus fumigatus): 32 mg/L (≈ 67.9 µM) | MIC80 (Candida albicans [1]): 0.0625 mg/L (≈ 0.133 µM) | MIC80 (Candida tropicalis): 0.0625 mg/L (≈ 0.133 µM) | MIC80 (Candida albicans [2]): 0.125 mg/L (≈ 0.265 µM) | MIC80 (Trichophyton rubrum): 0.25 mg/L (≈ 0.53 µM) | MIC80 (Nannizzia gypsea): 1 mg/L (≈ 2.12 µM) | MIC80 (Cryptococcus neoformans): 1 mg/L (≈ 2.12 µM)

OC(CN1CCN(CCCOc2ccc(F)cc2)CC1)(Cn1cncn1)c1ccc(F)cc1F (racemic)
Activity (Candida parapsilosis): Active | MIC80 (Aspergillus fumigatus): 32 mg/L (≈ 67.3 µM) | MIC80 (Candida albicans [1]): 0.0156 mg/L (≈ 0.0328 µM) | MIC80 (Candida tropicalis): 0.0625 mg/L (≈ 0.131 µM) | MIC80 (Candida albicans [2]): 32 mg/L (≈ 67.3 µM) | MIC80 (Trichophyton rubrum): 0.25 mg/L (≈ 0.526 µM) | MIC80 (Nannizzia gypsea): 1 mg/L (≈ 2.1 µM) | MIC80 (Cryptococcus neoformans): 1 mg/L (≈ 2.1 µM)

Cc1ccc(OCCCN2CCN(CC(O)(Cn3cncn3)c3ccc(F)cc3F)CC2)cc1 (racemic)
Activity (Candida parapsilosis): Active | MIC80 (Aspergillus fumigatus): 8 mg/L (≈ 17 µM) | MIC80 (Candida albicans [1]): 0.0156 mg/L (≈ 0.0331 µM) | MIC80 (Candida tropicalis): 0.0625 mg/L (≈ 0.133 µM) | MIC80 (Candida albicans [2]): 0.12 mg/L (≈ 0.254 µM) | MIC80 (Trichophyton rubrum): 0.0625 mg/L (≈ 0.133 µM) | MIC80 (Nannizzia gypsea): 0.25 mg/L (≈ 0.53 µM) | MIC80 (Cryptococcus neoformans): 0.25 mg/L (≈ 0.53 µM)

CC(=O)Nc1ccc(OCCCN2CCN(CC(O)(Cn3cncn3)c3ccc(F)cc3F)CC2)cc1 (racemic)
Activity (Candida parapsilosis): Active | MIC80 (Aspergillus fumigatus): > 64 mg/L | MIC80 (Candida albicans [1]): 0.25 mg/L (≈ 0.486 µM) | MIC80 (Candida tropicalis): 0.25 mg/L (≈ 0.486 µM) | MIC80 (Candida albicans [2]): 2 mg/L (≈ 3.89 µM) | MIC80 (Trichophyton rubrum): 0.25 mg/L (≈ 0.486 µM) | MIC80 (Nannizzia gypsea): 4 mg/L (≈ 7.77 µM) | MIC80 (Cryptococcus neoformans): 1 mg/L (≈ 1.94 µM)

OC(CN1CCN(CCCOc2ccccc2Br)CC1)(Cn1cncn1)c1ccc(F)cc1F (racemic)
Activity (Candida parapsilosis): Active | MIC80 (Aspergillus fumigatus): 16 mg/L (≈ 29.8 µM) | MIC80 (Candida albicans [1]): 0.0625 mg/L (≈ 0.117 µM) | MIC80 (Candida tropicalis): 0.0156 mg/L (≈ 0.0291 µM) | MIC80 (Candida albicans [2]): 8 mg/L (≈ 14.9 µM) | MIC80 (Trichophyton rubrum): 0.25 mg/L (≈ 0.466 µM) | MIC80 (Nannizzia gypsea): 1 mg/L (≈ 1.86 µM) | MIC80 (Cryptococcus neoformans): 1 mg/L (≈ 1.86 µM)

OC(CN1CCN(CCCCOc2ccccc2)CC1)(Cn1cncn1)c1ccc(F)cc1F (racemic)
Activity (Candida parapsilosis): Active | MIC80 (Aspergillus fumigatus): 8 mg/L (≈ 17 µM) | MIC80 (Candida albicans [1]): 0.25 mg/L (≈ 0.53 µM) | MIC80 (Candida tropicalis): 0.25 mg/L (≈ 0.53 µM) | MIC80 (Candida albicans [2]): 32 mg/L (≈ 67.9 µM) | MIC80 (Trichophyton rubrum): 1 mg/L (≈ 2.12 µM) | MIC80 (Nannizzia gypsea): 4 mg/L (≈ 8.48 µM) | MIC80 (Cryptococcus neoformans): 1 mg/L (≈ 2.12 µM)

OC(Cn1cncn1)(Cn1cncn1)c1ccc(F)cc1F [FLUCONAZOLE]
Activity (Candida parapsilosis): Active | MIC80 (Aspergillus fumigatus): > 64 mg/L | MIC80 (Candida albicans [1]): 1 mg/L (≈ 3.27 µM) | MIC80 (Candida tropicalis): 1 mg/L (≈ 3.27 µM) | MIC80 (Candida albicans [2]): > 64 mg/L | MIC80 (Trichophyton rubrum): 4 mg/L (≈ 13.1 µM) | MIC80 (Nannizzia gypsea): 16 mg/L (≈ 52.2 µM) | MIC80 (Cryptococcus neoformans): 1 mg/L (≈ 3.27 µM)

CCC(C)n1ncn(-c2ccc(N3CCN(c4ccc(OCC5COC(Cn6cncn6)(c6ccc(Cl)cc6Cl)O5)cc4)CC3)cc2)c1=O (centres undefined) [ITRACONAZOLE]
Activity (Candida parapsilosis): Active | MIC80 (Aspergillus fumigatus): 2 mg/L (≈ 2.83 µM) | MIC80 (Candida albicans [1]): 0.125 mg/L (≈ 0.177 µM) | MIC80 (Candida tropicalis): 0.125 mg/L (≈ 0.177 µM) | MIC80 (Candida albicans [2]): > 64 mg/L | MIC80 (Trichophyton rubrum): 0.125 mg/L (≈ 0.177 µM) | MIC80 (Nannizzia gypsea): 0.25 mg/L (≈ 0.354 µM) | MIC80 (Cryptococcus neoformans): 0.125 mg/L (≈ 0.177 µM)

C[C@@H](c1ncncc1F)[C@](O)(Cn1cncn1)c1ccc(F)cc1F [VORICONAZOLE]
Activity (Candida parapsilosis): Active | MIC80 (Aspergillus fumigatus): 0.5 mg/L (≈ 1.43 µM) | MIC80 (Candida albicans [1]): 0.0625 mg/L (≈ 0.179 µM) | MIC80 (Candida tropicalis): 0.0625 mg/L (≈ 0.179 µM) | MIC80 (Candida albicans [2]): > 64 mg/L | MIC80 (Trichophyton rubrum): 0.0625 mg/L (≈ 0.179 µM) | MIC80 (Nannizzia gypsea): 0.0625 mg/L (≈ 0.179 µM) | MIC80 (Cryptococcus neoformans): 0.0625 mg/L (≈ 0.179 µM)
